Assay results reported in ChEMBL document CHEMBL1140035, “4"-Benzoylureido-TSAO derivatives as potent and selective non-nucleoside HCMV inhibitors. Structure-activity relationship and mechanism of antiviral action” (J Med Chem, 2008).
In brackets after ≈: the same amount, converted by molar mass. Activity calls are given as the source filed them. The calls are words filed in the database; no cut-off is given here.

Experiments:
[1] = tested on: Human betaherpesvirus 5; experiment: Antiviral activity against HCMV Davis in HEL cells assessed as reduction of virus-induced cytopathogenicity after 7 days; assay type: functional, organism-based; details: Human betaherpesvirus 5, Davis, 168 h
Procedure, shortened: (§1)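 Confluent HEL fibroblasts were infected with strain AD-169 or Davis at 100 PFU/well. After 2 h, residual virus was removed and medium with serial compound concentrations was added, in duplicate. Plates were held 7 days at 37 °C, fixed with ethanol, and scored microscopically for virus-induced cytopathicity. EC50 is the concentration reducing cytopathicity by 50%.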

[2] = tested on: Human betaherpesvirus 5; experiment: Antiviral activity against HCMV AD169 in HEL cells assessed as reduction of virus-induced cytopathogenicity after 7 days; assay type: functional, organism-based; details: Human betaherpesvirus 5, AD169, HEL, 168 h; procedure, shortened: as §1
[3] = Cytotoxicity against HEL cells assessed as alteration in cell morphology after 3 days; assay type: cell-based; details: human
Procedure, shortened: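 Minimum cytotoxic concentration: the lowest compound concentration causing a microscopically detectable alteration of HEL cell morphology.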

[4] = tested on: Human betaherpesvirus 5; experiment: Antiviral activity against HCMV in HEL cells assessed as reduction of virus-induced cytopathogenicity administered at 56 hrs post infection; assay type: functional, organism-based
Procedure, shortened: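 Time-of-addition: confluent HEL cultures were infected with about 100 PFU/well of HCMV Davis. Compound dilutions were added at 0 h or at later time points post infection, with one plate set per time point. Seven days after infection, plates were ethanol-fixed and Giemsa-stained. Antiviral effect was scored microscopically and EC50 calculated.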

[5] = tested on: Murid betaherpesvirus 1; experiment: Antiviral activity against MCMV in mouse C127I cells assessed as reduction of virus-induced cytopathogenicity after 7 days; assay type: functional, organism-based; details: Murid betaherpesvirus 1, C127I, 168 h
Procedure, shortened: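 MCMV Smith strain on confluent C127I cells, run as the HCMV assay: 100 PFU/well for 2 h, inoculum removed, then serial compound concentrations in duplicate for 7 days at 37 °C. Cytopathicity was scored microscopically after ethanol fixation. EC50 is the concentration reducing virus-induced cytopathicity by 50%.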

[6] = tested on: Human alphaherpesvirus 3; experiment: Antiviral activity against wild-type VZV in HEL cells after 5 days by plaque reduction assay; assay type: functional, organism-based; details: Human alphaherpesvirus 3, HEL, 120 h
Procedure, shortened: (§2)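 Plaque reduction on confluent HEL monolayers infected with 20 PFU/well of cell-associated VZV. After 2 h, inoculum was replaced by compound dilutions in duplicate, with infected-untreated controls. After 5 days, cells were fixed and Giemsa-stained and plaques counted. EC50 is the concentration reducing plaque formation by 50% versus untreated control.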

[7] = tested on: Human betaherpesvirus 5; experiment: Antiviral activity against ganciclovir-resistant HCMV with DNA polymerase mutant in HEL cells assessed as reduction of virus-induced cytopathogenicity; assay type: functional, organism-based; details: Human betaherpesvirus 5, HEL
Procedure, shortened: (§3)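 Resistant mutants raised in vitro by serial passage of HCMV AD-169 under rising drug concentrations. Confluent HEL fibroblasts infected at 100 PFU/well for 2 h, then the inoculum was removed. Cells were kept with serial compound concentrations in duplicate for 7 days at 37 °C. After ethanol fixation, cytopathicity was scored microscopically. EC50 is the concentration halving virus-induced cytopathicity.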

[8] = tested on: Human betaherpesvirus 5; experiment: Antiviral activity against (S)-3-hydroxy-2-phosphonomethoxypropyl cytosine-resistant HCMV with DNA polymerase mutant in HEL cells assessed as reduction of virus-induced cytopathogenicity; assay type: functional, organism-based; details: Human betaherpesvirus 5, HEL; procedure, shortened: as §3
[9] = tested on: Human betaherpesvirus 5; experiment: Antiviral activity against (S)-3-hydroxy-2-phosphonomethoxypropyl adenine-resistant HCMV with DNA polymerase mutant in HEL cells assessed as reduction of virus-induced cytopathogenicity; assay type: functional, organism-based; details: Human betaherpesvirus 5, HEL; procedure, shortened: as §3
[10] = tested on: Human betaherpesvirus 5; experiment: Antiviral activity against foscarnet-resistant HCMV with DNA polymerase mutant in HEL cells assessed as reduction of virus-induced cytopathogenicity; assay type: functional, organism-based; details: Human betaherpesvirus 5, HEL; procedure, shortened: as §3
[11] = tested on: Human betaherpesvirus 5; experiment: Antiviral activity against acyclovir-resistant HCMV with DNA polymerase mutant in HEL cells assessed as reduction of virus-induced cytopathogenicity; assay type: functional, organism-based; details: Human betaherpesvirus 5, HEL; procedure, shortened: as §3
[12] = tested on: Human betaherpesvirus 5; experiment: Antiviral activity against HCMV 6 with […] mutation in HEL cells assessed as reduction of virus-induced cytopathogenicity; assay type: functional, organism-based; details: Human betaherpesvirus 5, HEL
Procedure, shortened: (§4)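 Drug-resistant HCMV clinical isolates from immunocompromised patients, carrying UL97 and/or DNA polymerase mutations. Confluent HEL fibroblasts infected at 100 PFU/well for 2 h, then residual virus was removed. Medium with serial compound concentrations added in duplicate for 7 days at 37 °C. After ethanol fixation, cytopathicity was scored microscopically. EC50 is the concentration reducing cytopathicity by 50%.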

[13] = tested on: Human betaherpesvirus 5; experiment: Antiviral activity against HCMV 521 with […] and DNA polymerase mutation in HEL cells assessed as reduction of virus-induced cytopathogenicity; assay type: functional, organism-based; details: Human betaherpesvirus 5, HEL; procedure, shortened: as §4
[14] = tested on: Human betaherpesvirus 5; experiment: Antiviral activity against HCMV 530 with […] and DNA polymerase mutation in HEL cells assessed as reduction of virus-induced cytopathogenicity; assay type: functional, organism-based; details: Human betaherpesvirus 5, HEL; procedure, shortened: as §4
[15] = tested on: Human alphaherpesvirus 1; experiment: Antiviral activity against HSV1; assay type: functional, organism-based
[16] = Cytotoxicity against HEL cells assessed as reduction in cell growth after 3 days; assay type: cell-based; details: human
Procedure, shortened: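 HEL cells were seeded at 5 × 10³ cells/well and allowed to proliferate for 24 h. Compound-containing medium was then added at several concentrations for 3 days at 37 °C. Cells were counted with a Coulter counter. CC50, the concentration reducing cell growth by 50% versus untreated controls, was read from plots of cell number (% of control) against concentration.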

[17] = tested on: Human alphaherpesvirus 2; experiment: Antiviral activity against HSV2; assay type: functional, organism-based
[18] = tested on: Human alphaherpesvirus 3; experiment: Antiviral activity against thymidine-kinase deficient VZV in HEL cells after 5 days by plaque reduction assay; assay type: functional, organism-based; details: Human alphaherpesvirus 3, HEL, 120 h; procedure, shortened: as §2
[19] = tested on: Vaccinia virus; experiment: Antiviral activity against vaccinia virus; assay type: functional, organism-based; details: Orthopoxvirus vaccinia
[20] = target: T1, DNA polymerase (Human herpesvirus 5) (UniProt A6BMM6); experiment: Inhibition of HCMV UL54-encoded DNA polymerase at 5 to 7.5 uM after 60 mins; details: Human betaherpesvirus 5
T1 sequence (whole entry): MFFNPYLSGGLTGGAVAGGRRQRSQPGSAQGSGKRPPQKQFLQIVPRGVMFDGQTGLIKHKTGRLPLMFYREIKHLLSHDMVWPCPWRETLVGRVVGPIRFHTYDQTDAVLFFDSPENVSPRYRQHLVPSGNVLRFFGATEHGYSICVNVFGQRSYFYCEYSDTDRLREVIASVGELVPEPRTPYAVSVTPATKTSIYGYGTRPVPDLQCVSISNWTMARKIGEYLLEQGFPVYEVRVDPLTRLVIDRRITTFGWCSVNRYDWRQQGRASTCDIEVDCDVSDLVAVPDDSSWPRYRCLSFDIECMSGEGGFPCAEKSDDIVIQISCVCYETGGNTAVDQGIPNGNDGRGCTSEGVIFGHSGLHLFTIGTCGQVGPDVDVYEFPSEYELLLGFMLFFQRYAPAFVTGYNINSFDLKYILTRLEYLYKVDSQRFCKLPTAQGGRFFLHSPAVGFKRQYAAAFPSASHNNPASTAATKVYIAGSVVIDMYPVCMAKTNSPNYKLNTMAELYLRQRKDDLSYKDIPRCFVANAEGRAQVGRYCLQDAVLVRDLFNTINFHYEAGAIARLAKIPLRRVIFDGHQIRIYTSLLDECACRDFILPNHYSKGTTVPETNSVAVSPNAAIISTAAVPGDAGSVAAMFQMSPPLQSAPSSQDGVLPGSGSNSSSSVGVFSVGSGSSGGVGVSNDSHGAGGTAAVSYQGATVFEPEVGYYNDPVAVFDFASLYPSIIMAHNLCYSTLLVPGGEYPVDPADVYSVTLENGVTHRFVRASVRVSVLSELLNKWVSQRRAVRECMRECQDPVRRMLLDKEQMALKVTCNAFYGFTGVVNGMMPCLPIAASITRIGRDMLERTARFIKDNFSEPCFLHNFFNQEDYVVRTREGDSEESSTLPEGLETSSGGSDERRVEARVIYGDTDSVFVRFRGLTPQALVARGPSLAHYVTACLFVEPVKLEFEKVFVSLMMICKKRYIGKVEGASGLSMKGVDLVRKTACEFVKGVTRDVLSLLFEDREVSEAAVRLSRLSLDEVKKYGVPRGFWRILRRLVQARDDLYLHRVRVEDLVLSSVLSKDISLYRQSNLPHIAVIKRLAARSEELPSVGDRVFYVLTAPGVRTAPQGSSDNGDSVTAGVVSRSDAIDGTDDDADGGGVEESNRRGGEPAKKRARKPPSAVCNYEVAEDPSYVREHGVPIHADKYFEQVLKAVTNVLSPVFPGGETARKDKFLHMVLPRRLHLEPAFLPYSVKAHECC

[21] = tested on: Human betaherpesvirus 5; experiment: Inhibition of immediate early antigen expression in HCMV Davis in HEL cells at 48 hrs post infection by flow cytometry; assay type: functional, organism-based
Procedure, shortened: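 HEL cells were infected with HCMV Davis, with compound dilutions added at infection and incubation at 37 °C. Cells were acetone-fixed at 4 °C, resuspended in PBS with 5% gelatin, and stained at 37 °C with a mAb against IE proteins 1 and 2. A fluorescein-labelled rabbit anti-mouse IgG was applied for 30 min, cells were fixed in 0.5% formaldehyde and analysed by flow cytometry. Background fluorescence of uninfected cells was subtracted.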

## Cc1cn([C@@H]2O[C@H](CO[Si](C)(C)C(C)(C)C(C)C)[C@@]3(OS(=O)(=O)C=C3NC(=O)NC(=O)c3ccccc3)[C@H]2O[Si](C)(C)C(C)(C)C(C)C)c(=O)n(C)c1=O
[1]
  EC50: 1500 nM
[2]
  EC50: 1200 nM
[3]
  MCC at 72 h: ≥ 100 µM
[4]
  Activity: inactive
[5]
  EC50: 540 nM
[6]
  EC50: 11000 nM
[7]
  EC50: 3.3 µg/mL (≈ 4.09 µM)
[8]
  EC50: 2.6 µg/mL (≈ 3.22 µM)
[9]
  EC50: 5.6 µg/mL (≈ 6.94 µM)
[10]
  EC50: 2.7 µg/mL (≈ 3.35 µM)
[11]
  EC50: 2.7 µg/mL (≈ 3.35 µM)
[12]
  EC50: 5.5 µg/mL (≈ 6.81 µM)
[13]
  EC50: 2.9 µg/mL (≈ 3.59 µM)
[14]
  EC50: 5.7 µg/mL (≈ 7.06 µM)
[15]
  Activity: inactive
[16]
  CC50 at 72 h: > 50000 nM
[17]
  Activity: inactive
[18]
  EC50: 11000 nM
[19]
  Activity: inactive

## O=C(O)P(=O)(O)O [FOSCARNET]
[20]
  Activity: Active
[7]
  EC50: 17 µg/mL (≈ 135 µM)
[8]
  EC50: 14 µg/mL (≈ 111 µM)
[9]
  EC50: 35 µg/mL (≈ 278 µM)
[10]
  EC50: 135 µg/mL (≈ 1070 µM)
[11]
  EC50: 37 µg/mL (≈ 294 µM)
[12]
  EC50: 34 µg/mL (≈ 270 µM)
[13]
  EC50: 29 µg/mL (≈ 230 µM)
[14]
  EC50: 31 µg/mL (≈ 246 µM)

## Cc1cn([C@@H]2O[C@H](CO[Si](C)(C)C(C)(C)C(C)C)[C@@]3(OS(=O)(=O)C=C3NC(=O)NC(=O)c3ccccc3)[C@H]2O[Si](C)(C)C(C)(C)C)c(=O)n(C)c1=O
[1]
  EC50: 1400 nM
[2]
  EC50: 1100 nM
[3]
  MCC at 72 h: ≥ 100 µM
[21]
  Activity: inactive
[4]
  Activity: inactive
[5]
  EC50: 660 nM
[6]
  EC50: 11000 nM
[7]
  EC50: 0.9 µg/mL (≈ 1.16 µM)
[8]
  EC50: 1 µg/mL (≈ 1.28 µM)
[9]
  EC50: 3.1 µg/mL (≈ 3.98 µM)
[10]
  EC50: 0.78 µg/mL (≈ 1 µM)
[11]
  EC50: 1.1 µg/mL (≈ 1.41 µM)
[12]
  EC50: 0.86 µg/mL (≈ 1.1 µM)
[13]
  EC50: 0.67 µg/mL (≈ 0.86 µM)
[14]
  EC50: 1.3 µg/mL (≈ 1.67 µM)
[15]
  Activity: inactive
[16]
  CC50 at 72 h: > 50000 nM
[17]
  Activity: inactive
[18]
  EC50: 11000 nM
[19]
  Activity: inactive
